Reference: ChEMBL document CHEMBL1126803, “Stereospecific and selective 5-HT2 antagonism in a series of 5-substituted trans-1-piperazino-3-phenylindans” (J Med Chem, 1993)
Where “and” joins values, the source holds several entries; their conditions need not be identical. Identical values can stand only once.

Key:
Rattus norvegicus [1] = organism: Rattus norvegicus; experiment: Tested for inhibition of pergolide-induced rotation in 6-OH-DA-lesioned rats after 2 hr; assay type: functional
In short: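 Unilateral 6-OHDA-lesioned rats were given test drug sc 2 h before pergolide (0.05 µmol/kg, sc), which induces contralateral circling. Each dose's effect was expressed as percent of the mean of control sessions held 1 week before and 1 week after the test session in the same rat. At least four rats per dose; ED50 by log-probit analysis.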

D(2) dopamine receptor = D(2) dopamine receptor (Rattus norvegicus, UniProt P61169); experiment: Displacement of [3H]spiperone from dopamine D2 receptors in rat striatal membranes; assay type: cell membranes, Membrane
In short: (§1)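 Radioligand displacement from rat brain membranes: 3H-ketanserin on cortical membranes (5-HT2), 3H-prazosin on whole brain membranes (alpha1), 3H-spiperone on striatal membranes (D2). Two full concentration-effect curves per compound, each with five test drug concentrations in triplicate spanning three decades. IC50 estimated from curves on a log-concentration scale. Outliers beyond 3 times the sd-ratio were discarded after extra determinations.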

[2] = target: T1, Adrenergic receptor alpha-1 (Rattus norvegicus, UniProt P15823+P23944+P43140); experiment: Displacement of [3H]prazosin from alpha-1 adrenoceptors in whole rat brain membranes; assay type: cell membranes; in short: as §1
T1 sequence (P15823 whole entry): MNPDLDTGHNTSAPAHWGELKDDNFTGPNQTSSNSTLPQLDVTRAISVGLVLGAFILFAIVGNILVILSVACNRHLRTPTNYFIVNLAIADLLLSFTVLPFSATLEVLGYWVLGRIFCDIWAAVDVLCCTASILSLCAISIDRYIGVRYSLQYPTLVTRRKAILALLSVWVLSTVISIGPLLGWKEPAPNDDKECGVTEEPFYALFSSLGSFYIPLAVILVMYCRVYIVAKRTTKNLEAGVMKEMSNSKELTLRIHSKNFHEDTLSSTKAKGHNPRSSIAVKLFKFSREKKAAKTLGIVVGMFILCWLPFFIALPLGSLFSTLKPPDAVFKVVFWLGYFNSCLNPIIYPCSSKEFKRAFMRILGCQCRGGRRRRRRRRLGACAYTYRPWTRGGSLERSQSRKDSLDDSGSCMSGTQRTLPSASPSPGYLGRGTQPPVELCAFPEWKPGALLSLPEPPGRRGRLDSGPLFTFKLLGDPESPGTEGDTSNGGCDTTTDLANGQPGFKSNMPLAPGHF
T1 sequence (P23944 whole entry): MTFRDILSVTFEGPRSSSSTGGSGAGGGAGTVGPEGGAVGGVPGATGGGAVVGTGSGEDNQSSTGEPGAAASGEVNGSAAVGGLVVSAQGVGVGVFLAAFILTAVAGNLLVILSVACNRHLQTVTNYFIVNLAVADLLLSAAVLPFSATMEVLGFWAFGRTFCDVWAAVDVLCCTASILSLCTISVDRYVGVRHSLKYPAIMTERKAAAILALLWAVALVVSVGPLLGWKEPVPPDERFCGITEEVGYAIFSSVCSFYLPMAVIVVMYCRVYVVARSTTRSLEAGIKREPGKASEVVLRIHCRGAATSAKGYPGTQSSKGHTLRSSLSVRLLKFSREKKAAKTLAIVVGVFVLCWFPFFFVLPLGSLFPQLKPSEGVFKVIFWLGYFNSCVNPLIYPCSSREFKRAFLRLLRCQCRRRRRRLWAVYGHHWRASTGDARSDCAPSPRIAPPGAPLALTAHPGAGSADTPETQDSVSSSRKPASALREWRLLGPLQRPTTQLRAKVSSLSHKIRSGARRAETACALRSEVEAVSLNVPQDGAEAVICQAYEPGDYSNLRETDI
T1 sequence (P43140 whole entry): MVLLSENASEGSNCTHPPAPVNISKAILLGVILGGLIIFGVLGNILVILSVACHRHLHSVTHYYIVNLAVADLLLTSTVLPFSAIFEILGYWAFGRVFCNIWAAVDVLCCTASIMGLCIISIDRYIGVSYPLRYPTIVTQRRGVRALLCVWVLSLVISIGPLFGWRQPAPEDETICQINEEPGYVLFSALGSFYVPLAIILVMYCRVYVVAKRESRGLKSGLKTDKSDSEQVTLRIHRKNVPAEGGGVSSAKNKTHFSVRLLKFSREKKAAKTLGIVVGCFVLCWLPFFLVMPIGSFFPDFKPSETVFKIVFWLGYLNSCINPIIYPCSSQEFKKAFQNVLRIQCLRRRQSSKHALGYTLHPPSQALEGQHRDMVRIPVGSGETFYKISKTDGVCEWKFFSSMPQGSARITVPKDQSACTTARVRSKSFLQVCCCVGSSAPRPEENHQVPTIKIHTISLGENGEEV

[3] = target: Serotonin 2 (5-HT2) receptor (Rattus norvegicus, UniProt P30994+P08909+P14842); experiment: Displacement of [3H]ketanserin from 5-hydroxytryptamine 2 receptor in rat cortical membranes; assay type: cell membranes, Membrane; in short: as §1
Rattus norvegicus [4] = organism: Rattus norvegicus; experiment: Tested for inhibition of quipazine-induced head twitches after 24 hours of pretreatment; assay type: functional
In short: (§2)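 Test drug was given sc or po to rats 2 or 24 h before quipazine (15 µmol/kg, sc). Head twitches were counted 30-40 min after quipazine, at least four animals per dose. Counts were expressed as percent of a quipazine-only control group.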

Rattus norvegicus [5] = organism: Rattus norvegicus; experiment: Inhibition of quipazine-induced head twitches in rats after 2 hrs of pretreatment; assay type: functional; in short: as §2
Rattus norvegicus [6] = organism: Rattus norvegicus; experiment: Tested for inhibition of quipazine-induced head twitches in rats after 24 hours of pretreatment; assay type: functional; in short: as §2
Rattus norvegicus [7] = organism: Rattus norvegicus; experiment: Tested for inhibition of quipazine-induced head twitches in rats after 2 hours of pretreatment; assay type: functional; in short: as §2
Rattus norvegicus [8] = organism: Rattus norvegicus; experiment: Tested for inhibition of norepinephrine uptake in rat brain membranes; assay type: functional, Membrane
Rattus norvegicus [9] = organism: Rattus norvegicus; experiment: Tested for inhibition of dopamine uptake in rat brain membranes; assay type: functional, Membrane
[10] = Rattus norvegicus, read-out: ED50

D(2) dopamine receptor, sequence (P61169 whole entry): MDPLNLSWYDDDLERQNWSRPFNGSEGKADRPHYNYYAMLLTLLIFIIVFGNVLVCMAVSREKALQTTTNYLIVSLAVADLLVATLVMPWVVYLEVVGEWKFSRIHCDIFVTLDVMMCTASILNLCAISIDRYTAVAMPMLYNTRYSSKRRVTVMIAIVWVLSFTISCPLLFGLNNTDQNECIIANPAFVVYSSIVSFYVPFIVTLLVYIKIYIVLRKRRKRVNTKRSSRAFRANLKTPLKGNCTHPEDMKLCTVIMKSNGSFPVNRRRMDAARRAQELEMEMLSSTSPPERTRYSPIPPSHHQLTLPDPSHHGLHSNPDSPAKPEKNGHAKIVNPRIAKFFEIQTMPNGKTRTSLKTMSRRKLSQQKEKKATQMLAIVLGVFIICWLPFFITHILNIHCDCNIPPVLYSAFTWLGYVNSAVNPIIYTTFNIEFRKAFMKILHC

Row | Structure (SMILES) | IC50 (D(2) dopamine receptor) [nM] | IC50 [2] [nM] | IC50 [3] [nM] | IC50 (Rattus norvegicus [8]) [nM] | IC50 (Rattus norvegicus [9]) [nM] | ED50 (Rattus norvegicus [1]) [µmol/kg] | ED50 (Rattus norvegicus [4]) [µmol/kg] | ED50 (Rattus norvegicus [5]; [10]) [µmol/kg] | ED50 (Rattus norvegicus [6]) [µmol/kg] | ED50 (Rattus norvegicus [7]) [µmol/kg] | ED50 (Rattus norvegicus [5])
1 | O=C(O)/C=C\C(=O)O.O=C(O)/C=C\C(=O)O.O=C1NCCCN1CCN1CCN(C2CC(c3ccc(F)cc3)c3cc(F)ccc32)CC1 (single isomer, unassigned; (+)) | 280 | 41 | 1.1 |  |  | > 15 |  |  |  |  | 0.029 µM/kg and 0.07 µM/kg
2 | CC(C)N1CCN(CCN2CCN(C3CC(c4ccc(F)cc4)c4cc(Cl)ccc43)CC2)C1=O.O=C(O)/C=C\C(=O)O.O=C(O)/C=C\C(=O)O (stereo in doubt; (+)-20) | 1300 | 340 | 75 | 50 | 70 |  |  |  |  |  | >7 µM/kg
3 | Cc1nc2sccn2c(=O)c1CCN1CCC(=C(c2ccc(F)cc2)c2ccc(F)cc2)CC1 [RITANSERIN] |  |  |  |  |  | > 21 |  |  |  |  | 
4 | Cl.Cl.Fc1ccc(C2CC(N3CCN(CCN4CCCNC4=S)CC3)c3ccc(F)cc32)cc1 (single isomer, unassigned; (+)) | 140 | 43 | 0.95 |  |  | > 37 | 0.011 | 0.017 |  |  | 
5 | CC(C)N1CCN(CCN2CCN(C3CC(c4ccc(F)cc4)c4cc(Cl)ccc43)CC2)C1=O.O=C(O)/C=C\C(=O)O.O=C(O)/C=C\C(=O)O (single isomer, unassigned; (-)) | 200 | 210 | 1.1 | 2900 | 1900 | > 14 |  |  |  |  | 
6 | O=C1NCCN1CCN1CCN([C@@H]2C[C@@H](c3ccc(F)cc3)c3ccccc32)CC1 [IRINDALONE] |  | 2.6 |  |  |  | 7.4 | 0.75 | 0.58 |  |  | 
7 | O=C(O)/C=C\C(=O)O.O=C(O)/C=C\C(=O)O.OCCN1CCN(C2CC(c3ccc(F)cc3)c3cccc(Cl)c32)CC1 (stereo unspecified) | 46 | 38 | 15 |  |  |  |  | 1.3 |  |  | 
8 | OCCN1CCN(C2CC(c3ccc(F)cc3)c3ccc(Cl)cc32)CC1 (stereo unspecified) | 20 | 26 | 2.6 |  |  |  |  | 0.039 |  |  | 
9 | Fc1ccc(C2CC(N3CCN(CCN4CCN=C4S)CC3)c3ccc(F)cc32)cc1.O=C(O)/C=C\C(=O)O.O=C(O)/C=C\C(=O)O (stereo unspecified) | 230 | 110 | 1.5 |  |  | > 15 | 0.62 | 0.12 |  |  | 
10 | O=C(O)/C=C\C(=O)O.O=C(O)/C=C\C(=O)O.Oc1nc2ccccc2n1CCN1CCN(C2CC(c3ccc(F)cc3)c3cc(Cl)ccc32)CC1 (stereo unspecified) | 110 | 66 | 5.6 |  |  |  |  | 0.21 |  |  | 

The next lines start with results.

Row | IC50 (D(2) dopamine receptor) [nM] | IC50 [2] [nM] | IC50 [3] [nM] | IC50 (Rattus norvegicus [8]) [nM] | IC50 (Rattus norvegicus [9]) [nM] | Structure (SMILES) | ED50 (Rattus norvegicus [1]) [µmol/kg] | ED50 (Rattus norvegicus [4]) [µmol/kg] | ED50 (Rattus norvegicus [5]; [10]) [µmol/kg] | ED50 (Rattus norvegicus [6]) [µmol/kg] | ED50 (Rattus norvegicus [7]) [µmol/kg] | ED50 (Rattus norvegicus [5])
11 | 33 | 67 | 0.75 |  |  | Cl.Cl.Fc1ccc(C2CC(N3CCN(CCN4CCCNC4=S)CC3)c3ccc(Cl)cc32)cc1 (stereo in doubt; (-)-39) | > 18 | 0.021 | 0.041 |  |  | 
12 |  | 52 | 1.5 |  |  | Fc1ccc(C2CC(N3CCN(CCN4CCNC4=S)CC3)c3ccc(Cl)cc32)cc1.O=C(O)/C=C\C(=O)O (stereo unspecified) | > 14 |  |  | 1.4 | 0.077 | 
13 | 93 | 170 | 1.5 |  |  | Fc1ccc(C2CC(N3CCN(CCN4CCCN=C4S)CC3)c3ccc(Cl)cc32)cc1.O=C(O)/C=C\C(=O)O.O=C(O)/C=C\C(=O)O (stereo unspecified) |  |  | 0.048 |  |  | 
14 | 160 | 73 | 10 |  |  | O=C(O)/C=C\C(=O)O.O=C(O)/C=C\C(=O)O.O=C1NCCN1CCCN1CCN(C2CC(c3ccc(F)cc3)c3cc(Cl)ccc32)CC1 (stereo unspecified) |  |  | 0.91 |  |  | 
15 | 94 | 62 | 1.3 |  |  | O=C(O)/C=C\C(=O)O.O=C(O)/C=C\C(=O)O.O=C1NCCCN1CCN1CCN(C2CC(c3ccc(F)cc3)c3cc(Cl)ccc32)CC1 (single isomer, unassigned; (-)) | > 15 |  | 0.11 | 0.072 |  | 
